Measured values published in PMC7880549 (Bioorganic & medicinal chemistry, 2020).

What was measured:
[1] = target: T1, UCHL5 (Homo sapiens, UniProt Q9Y5K5); experiment: in vitro DUB assay with purified UCHL5 and Ub-rhodamine 110; type: biochemical
T1 sequence (Q9Y5K5 1-329): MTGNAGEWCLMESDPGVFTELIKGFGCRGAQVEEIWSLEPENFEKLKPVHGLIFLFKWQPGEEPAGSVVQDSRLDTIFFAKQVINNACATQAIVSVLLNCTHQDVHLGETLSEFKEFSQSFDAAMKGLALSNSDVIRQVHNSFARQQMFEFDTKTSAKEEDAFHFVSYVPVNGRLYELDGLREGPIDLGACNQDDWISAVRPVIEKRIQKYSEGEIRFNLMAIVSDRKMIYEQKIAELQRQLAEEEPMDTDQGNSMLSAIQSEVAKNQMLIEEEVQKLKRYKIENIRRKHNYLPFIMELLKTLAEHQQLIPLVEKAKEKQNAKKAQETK

[2] = target: T1, UCHL5; type: biochemical; conditions: MDA-MB-231 lysate pre-incubated 30 min, Ub-VS 1 μM
Procedure, shortened: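 Lysate (20 μg protein) was pre-incubated with test compound at RT, then Ub-VS was added for 11 min at RT. After SDS quench and 12% SDS-PAGE, blots were probed for UCHL5 band shift and β-actin. Two independent experiments were run.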

Compound | improvement of IC50 compared to TA ([1]; TAA1 vs TA) | concentrations inhibiting UCHL5/Ub-VS conjugation [2] | improved potency versus TAB1 ([1]; TAB2 vs TAB1)
CC(C(=O)O)c1ccc(C(=O)c2cccc(-c3ccccc3C(=O)O)c2)s1 (stereo not drawn) [TAA1] | ca. 33 fold | – | –
Nc1ccc(-c2cn(Cc3cc(C(=O)O)cc(-c4cccc(C(=O)O)c4)c3)nn2)cc1 [TAB2] | – | 25 to 50 µM | ca. 2.5 fold
